# Results reported in ChEMBL document CHEMBL2021897, “Synthesis and SAR of 1,3-thiazolyl thiophene and pyridine derivatives as potent, orally active and S1P₃-sparing S1P₁ agonists” (Bioorg Med Chem Lett, 2012).
# The source made the active and inactive calls. The calls are words filed in the database; no cut-off is given here.
# Experiments:
# [1] = molecular target: Sphingosine 1-phosphate receptor 1 (Homo sapiens, UniProt P21453); experiment: Agonist activity at human S1P1 receptor by [S35]GTPgammaS binding assay; assay type: functional
# Sphingosine 1-phosphate receptor 1, sequence (P21453 whole entry): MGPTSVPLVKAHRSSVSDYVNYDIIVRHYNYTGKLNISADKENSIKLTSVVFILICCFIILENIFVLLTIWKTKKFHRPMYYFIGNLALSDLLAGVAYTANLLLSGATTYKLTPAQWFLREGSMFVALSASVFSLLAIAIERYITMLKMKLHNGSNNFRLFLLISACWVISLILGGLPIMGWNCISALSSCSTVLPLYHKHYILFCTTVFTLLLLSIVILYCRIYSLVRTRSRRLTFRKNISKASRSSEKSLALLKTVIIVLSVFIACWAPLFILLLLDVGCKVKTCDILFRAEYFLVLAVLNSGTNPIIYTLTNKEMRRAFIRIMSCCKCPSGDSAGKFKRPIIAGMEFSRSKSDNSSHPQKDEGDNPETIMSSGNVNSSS
# Summary of the method: (§1)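 GTPγS binding at human S1P1 and S1P3 receptors. EC50 is the mean of two experimental determinations.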
# Rattus norvegicus [2] = experiment: Immunosuppressive activity in LEW rat transplanted with spleen cells of WKAH rat assessed as inhibition of enlargement of draining popliteal lymph node at 1 mg/kg, po qd for 4 days; assay type: functional; details: for inhibition in vivo at 1 mg/kg: 96 h
# Summary of the method: (§2)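 Spleen cells from WKAH rats were injected into the footpads of LEW rats to induce draining popliteal lymph node enlargement. Dosing was oral, once daily for four days from the day of cell injection (day 0). Lymph node weight was measured on day 4. Values are the mean of five rats; ID50 is derived from at least three doses.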
# [3] = molecular target: Sphingosine 1-phosphate receptor 3 (Homo sapiens, UniProt Q99500); experiment: Agonist activity at human S1P3 receptor by [S35]GTPgammaS binding assay; assay type: functional; summary of the method: as §1
# Sphingosine 1-phosphate receptor 3, sequence (Q99500 whole entry): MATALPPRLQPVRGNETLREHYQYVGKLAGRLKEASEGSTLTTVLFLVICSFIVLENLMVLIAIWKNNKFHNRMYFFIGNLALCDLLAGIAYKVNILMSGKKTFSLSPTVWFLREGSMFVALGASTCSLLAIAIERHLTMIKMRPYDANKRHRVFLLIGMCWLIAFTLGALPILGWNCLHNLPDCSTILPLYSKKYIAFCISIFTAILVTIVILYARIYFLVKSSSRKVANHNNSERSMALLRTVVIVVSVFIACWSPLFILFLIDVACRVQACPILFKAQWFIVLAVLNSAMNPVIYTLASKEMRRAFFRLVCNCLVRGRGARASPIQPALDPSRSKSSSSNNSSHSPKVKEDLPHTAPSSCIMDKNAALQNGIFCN
# Rattus norvegicus [4] = experiment: Immunosuppressive activity in po dosed LEW rat transplanted with spleen cells of WKAH rat assessed as inhibition of enlargement of draining popliteal lymph node administered qd for 4 days; assay type: functional; details: 96 h, read-out: ID50 (the source's name); summary of the method: as §2
# Homo sapiens = species on record: Homo sapiens; experiment: Selectivity ratio of EC50 for human S1P3 receptor to EC50 for human S1P1 receptor
# Rattus norvegicus [5] = experiment: Drug metabolism in po dosed rat plasma assessed as formation of 4-phenoxy benzoic acid; assay type: ADME, organism-based; details: in vivo
# [6] = Stability of the compound in presence of enterobacteria from monkey feces contents under anaerobic condition at 3 to 30 uM after 48 hrs; assay type: ADME, tissue-based
# Summary of the method: (§3)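 Compound solutions at 3.0 and 30 µM were exposed to anaerobic enterobacterial culture fluid from rat cecal contents or monkey feces, grown in prereduced PYF broth, with broth alone as control. Percent compound remaining was traced at 24 and 48 h.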
# [7] = Stability of the compound in presence of enterobacteria from rat cecal contents under anaerobic condition at 3 to 30 uM after 48 hrs; assay type: ADME; summary of the method: as §3
# [8] = Stability of the compound in presence of enterobacteria from rat cecal contents under anaerobic condition at 3 to 30 uM after 24 hrs; assay type: ADME; summary of the method: as §3
# [9] = Stability of the compound in presence of enterobacteria from monkey feces contents under anaerobic condition at 3 to 30 uM after 24 hrs; assay type: ADME, tissue-based; summary of the method: as §3
# [10] = Cmax in cynomolgus monkey at 1 mg/kg, po; assay type: ADME, organism-based, Macaca fascicularis; set-up: dose 1 mg/kg, route oral; details: in vivo
# Summary of the method: (§4)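 Single oral dose in Lewis rats (n = 4) or cynomolgus monkeys (n = 2), with plasma parameters derived. Bioavailability was calculated against iv dosing at 1.0 mg/kg in rats (n = 2) and 0.5 mg/kg in monkeys (n = 2).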
# [11] = AUC (0 to infinity) in Lewis rat at 3 mg/kg, po; assay type: ADME, organism-based; set-up: dose 3 mg/kg, route oral, time infinity; details: plasma; summary of the method: as §4
# [12] = Cmax in Lewis rat at 3 mg/kg, po; assay type: ADME, organism-based; set-up: dose 3 mg/kg, route oral; details: in vivo; summary of the method: as §4
# [13] = Oral bioavailability in cynomolgus monkey at 1 mg/kg; assay type: ADME, organism-based, Macaca fascicularis; details: in vivo; summary of the method: as §4
# [14] = Clearance in cynomolgus monkey at 0.5 mg/kg, iv; assay type: ADME, organism-based, Macaca fascicularis; set-up: dose 0.5 mg/kg, route intravenous; details: in vivo
# Summary of the method: (§5)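 Single iv administration to Lewis rats at 1.0 mg/kg (n = 2) or cynomolgus monkeys at 0.5 mg/kg (n = 2), with clearance and volume of distribution derived.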
# [15] = Tmax in Lewis rat at 3 mg/kg, po; assay type: ADME, organism-based; set-up: dose 3 mg/kg, route oral; details: in vivo; summary of the method: as §4
# [16] = Half life in cynomolgus monkey at 1 mg/kg, po; assay type: ADME, organism-based, Macaca fascicularis; set-up: dose 1 mg/kg, route oral; details: in vivo; summary of the method: as §4
# [17] = Volume of distribution in Lewis rat at 1 mg/kg, iv; assay type: ADME, organism-based; set-up: dose 1 mg/kg, route intravenous; details: in vivo; summary of the method: as §5
# [18] = Volume of distribution in cynomolgus monkey at 0.5 mg/kg, iv; assay type: ADME, organism-based, Macaca fascicularis; set-up: dose 0.5 mg/kg, route intravenous; details: in vivo; summary of the method: as §5
# [19] = Clearance in Lewis rat at 1 mg/kg, iv; assay type: ADME, organism-based; set-up: dose 1 mg/kg, route intravenous; details: in vivo; summary of the method: as §5
# [20] = Half life in Lewis rat at 3 mg/kg, po; assay type: ADME, organism-based; set-up: dose 3 mg/kg, route oral; details: in vivo; summary of the method: as §4
# [21] = Oral bioavailability in Lewis rat at 3 mg/kg; assay type: ADME, organism-based; details: in vivo; summary of the method: as §4
# [22] = Tmax in cynomolgus monkey at 1 mg/kg, po; assay type: ADME, organism-based, Macaca fascicularis; set-up: dose 1 mg/kg, route oral; details: in vivo; summary of the method: as §4
# [23] = AUC (0 to infinity) in cynomolgus monkey at 1 mg/kg, po; assay type: ADME, organism-based, Macaca fascicularis; set-up: time infinity, dose 1 mg/kg, route oral; details: plasma; summary of the method: as §4
# [24] = molecular target: T1, Peroxisome proliferator-activated receptor alpha (Homo sapiens) (UniProt Q07869); experiment: Agonist activity at PPARalpha; assay type: functional
# T1 sequence (whole entry): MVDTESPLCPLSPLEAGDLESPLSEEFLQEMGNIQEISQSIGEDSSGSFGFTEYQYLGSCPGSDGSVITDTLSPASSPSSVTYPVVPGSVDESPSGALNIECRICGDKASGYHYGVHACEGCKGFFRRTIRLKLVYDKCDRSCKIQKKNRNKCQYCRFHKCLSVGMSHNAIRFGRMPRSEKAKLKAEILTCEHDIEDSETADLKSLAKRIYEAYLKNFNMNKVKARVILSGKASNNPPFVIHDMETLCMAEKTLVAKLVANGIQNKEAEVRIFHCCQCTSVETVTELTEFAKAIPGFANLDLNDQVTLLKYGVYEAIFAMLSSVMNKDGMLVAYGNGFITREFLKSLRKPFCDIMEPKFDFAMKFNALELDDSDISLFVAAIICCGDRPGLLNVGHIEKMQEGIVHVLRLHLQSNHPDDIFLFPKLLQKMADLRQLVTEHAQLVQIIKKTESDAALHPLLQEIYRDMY
# [25] = AUC (0 to infinity) in cynomolgus monkey at 0.5 mg/kg, po; assay type: ADME, organism-based, Macaca fascicularis; set-up: time infinity, dose 0.5 mg/kg, route oral; details: plasma; summary of the method: as §4
# [26] = Tmax in cynomolgus monkey at 0.5 mg/kg, po; assay type: ADME, organism-based, Macaca fascicularis; set-up: dose 0.5 mg/kg, route oral; details: in vivo; summary of the method: as §4
# [27] = Oral bioavailability in cynomolgus monkey at 0.5 mg/kg; assay type: ADME, organism-based, Macaca fascicularis; details: in vivo; summary of the method: as §4
# [28] = Half life in cynomolgus monkey at 0.5 mg/kg, po; assay type: ADME, organism-based, Macaca fascicularis; set-up: dose 0.5 mg/kg, route oral; details: in vivo; summary of the method: as §4
# [29] = Cmax in cynomolgus monkey at 0.5 mg/kg, po; assay type: ADME, organism-based, Macaca fascicularis; set-up: dose 0.5 mg/kg, route oral; details: in vivo; summary of the method: as §4
EC50 [1] [nM],EC50 [3] [nM],Structure (SMILES),inhibition in vivo at 1 mg/kg (Rattus norvegicus [2]) [%],ED50 (Rattus norvegicus [4]) [mg/kg],also measured
2.8,> 20000,CCc1nc(CN2CC(C(=O)O)C2)ccc1-c1cnc(-c2ccc(OC(C)C)c(C)c2)s1,17,–,–
8,> 20000,CCc1cc(CN2CC(C(=O)O)C2)sc1-c1ncc(-c2ccc(O[C@H](C)CC)c(C)c2)s1,27,–,–
300,> 20000,CCc1cc(CN2CC(C(=O)O)C2)sc1-c1cnc(-c2ccc(Oc3ccccc3)cc2)o1,–,–,–
25,> 20000,CCc1cc(CN2CC(C(=O)O)C2)sc1-c1nnc(-c2ccc(Oc3ccccc3)cc2)s1,–,–,inhibition (Rattus norvegicus [2]): inactive
10,> 20000,CCc1cc(CN2CC(C(=O)O)C2)sc1-c1ncc(-c2ccc(OC(C)C)cc2)s1,52,–,–
35,> 20000,CCc1cc(CN2CC(C(=O)O)C2)sc1-c1cnc(-c2ccc(Oc3ccccc3)cc2)s1,25,–,–
5.4,> 20000,CCc1cc(-c2ncc(-c3ccc(CN4CC(C(=O)O)C4)nc3CC)s2)ccc1CC(C)C,–,0.74,–
4.1,> 20000,CCc1nc(CN2CC(C(=O)O)C2)ccc1-c1cnc(-c2ccc(CC(C)C)c(C)c2)s1,–,0.64,–
90,> 20000,CCc1cc(CN2CC(C(=O)O)C2)sc1-c1ncc(-c2ccc(Oc3ccccc3)cc2)o1,–,–,–
1.1,400,CCCc1cc(-c2cnc(-c3sc(CN4CC(C(=O)O)C4)cc3CC)s2)ccc1OC(C)C,73,–,–
5.5,> 20000,CCc1nc(CN2CC(C(=O)O)C2)ccc1-c1ncc(-c2ccc(OC(C)C)c(C)c2)s1,39,–,–
4.5,> 20000,CCc1cc(CN2CC(C(=O)O)C2)sc1-c1ncc(-c2ccc(Oc3ccccc3)cc2)s1,42,–,Ratio EC50 (Homo sapiens): > 4400
5.8,> 20000,CCc1cc(CN2CC(C(=O)O)C2)sc1-c1ncc(-c2ccc(OC(C)C)c(F)c2)s1,–,0.48,–
3.4,> 20000,CCc1cc(-c2cnc(-c3sc(CN4CC(C(=O)O)C4)cc3CC)s2)ccc1OC(C)C,–,0.16,–
–,> 20000,CCc1cc(CN2CC(C(=O)O)C2)sc1-c1noc(-c2ccc(Oc3ccccc3)cc2)n1,–,0.41,Drug metabolism (Rattus norvegicus [5]): Active; Stability [6]: Unstable; Stability [7]: Unstable; Stability [8]: Unstable; Stability [9]: Unstable
3.4,> 20000,CCc1cc(CN2CC(C(=O)O)C2)sc1-c1ncc(-c2ccc(OC(C)C)c(C)c2)s1,–,0.07,Cmax [10]: 630 ng/mL; AUC(0-inf) [11]: 5140 ng·h/mL; Cmax [12]: 340 ng/mL; bioavailability [13]: > 90%; clearance [14]: 2 mL/min/kg; Tmax [15]: 5 h; half-life [16]: 7.2 h; Vd [17]: 5.37 L/kg; Vd [18]: 0.89 L/kg; Stability [6]: Stable; clearance [19]: 6.72 mL/min/kg; half-life [20]: 11.5 h; Stability [7]: Stable; bioavailability [21]: 70.6%; Tmax [22]: 4 h; AUC(0-inf) [23]: 8690 ng·h/mL; Stability [8]: Stable; Stability [9]: Stable
54,> 20000,CCc1cc(CN2CC(C(=O)O)C2)sc1-c1nnc(-c2ccc(Oc3ccccc3)cc2)o1,–,–,–
11,> 20000,CCc1cc(CN2CC(C(=O)O)C2)sc1-c1cnc(-c2ccc(OC(C)C)c(C)c2)s1,–,0.19,–
3.2,> 20000,CCc1cc(CN2CC(C(=O)O)C2)sc1-c1ncc(-c2ccc(OC(C)C)c(Cl)c2)s1,54,–,–
22,> 20000,CCc1cc(CN2CC(C(=O)O)C2)sc1-c1cc(-c2ccc(Oc3ccccc3)cc2)on1,2,–,–
3.5,> 20000,CCc1cc(CN2CC(C(=O)O)C2)sc1-c1ncc(-c2ccc(C(C)C)c(C)c2)s1,–,1.07,–
6,> 20000,CCc1cc(CN2CC(C(=O)O)C2)sc1-c1ncc(-c2ccc(O[C@@H](C)CC)c(C)c2)s1,–,0.32,–
–,–,O=C(O)c1ccc(Oc2ccccc2)cc1,–,–,Activity [24]: Active
15,> 20000,CCc1cc(CN2CC(C(=O)O)C2)sc1-c1cc(-c2ccc(Oc3ccccc3)cc2)no1,–,–,inhibition (Rattus norvegicus [2]): inactive
4,> 20000,CCc1cc(-c2cnc(-c3ccc(CN4CC(C(=O)O)C4)nc3CC)s2)ccc1OC(C)C,–,0.49,clearance [14]: 1.75 mL/min/kg; AUC(0-inf) [25]: 3730 ng·h/mL; Vd [18]: 1.46 L/kg; Tmax [26]: 5 h; bioavailability [27]: 75.4%; half-life [28]: 16.7 h; Cmax [29]: 150 ng/mL
1.3,> 20000,CCc1cc(CN2CC(C(=O)O)C2)sc1-c1ncc(-c2ccc(OC(C)C)c(C(C)C)c2)s1,–,0.53,–
